A short description of data set [1]: Selumetinib plasma pharmacokinetics. It counts as in vivo, human. As to conditions: for Log (Cmax (ng/mL) – dose normalized) / Log(AUC 0-∞ (ng/mL × hr) – dose normalized): mean ± SD; for half-life: T ½. An outline of the steps:
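Patients with refractory solid tumours or KRAS-mutant CRC took oral MEK inhibitor capsules fasting, with the morning dose ≥1 h before the anti-EGFR antibody (400 mg/m2 IV load, then 250 mg/m2 weekly; 28-day cycles). EDTA plasma was drawn at baseline and 0.5–12 h post-dose on C1D1, and assayed by validated LC-MS/MS (LOD 3.91 ng/ml). Analysis was noncompartmental. Dose levels 1–2 were pooled.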

Data set [2] has as its system ERK phosphorylation. The note with it: peripheral blood mononuclear cells and tumor biopsies; cited from earlier work.
Data set [3] is classed as in vivo, human. As to conditions: PO BID, with cetuximab 250 mg/m^2 weekly following a 400 mg/m^2 load.
The conditions of data set [4]: solid formulation, orally twice daily; cited from earlier work.
[5] abbreviates: day 1 of cycle 1, dose level 1 (selumetinib 50mg), N=6, mean ± SD.
The mark [6] stands for this setting: day 1 of cycle 1, dose level 1 and 2 combined (N=10).
Where [7] appears, read: day 1 of cycle 1, dose level 2 (selumetinib 50mg), N=4, mean ± SD.
Where [8] appears, read: day 1 of cycle 1, dose level 3 incl. expansion cohort (N=22).
[9] abbreviates: human, plasma, oral, 50 mg, day 1 of cycle 1, dose level 1 (selumetinib 50mg), N=6, mean ± SD.
Setting [10] is: human, plasma, oral, 50 mg, day 1 of cycle 1, dose level 2 (selumetinib 50mg), N=4, mean ± SD.

These results are taken from paper PMC4788533 (Investigational new drugs, 2015).

Each structure is given as a SMILES string.

On to `Cn1cnc2c(F)c(Nc3ccc(Br)cc3Cl)c(C(=O)NOCCO)cc21` [selumetinib], for which the Cl/F came out at 23.9 ± 5.48 L/h in data set [1] (setting [5]) and 21.0 ± 2.53 L/h in data set [1] (setting [7]). Besides, the V/F in data set [1] (setting [5]) amounted to 76.9 ± 18.1 L; in data set [1] (setting [7]) it was 70.4 ± 19.7 L. Further, the “Log (Cmax (ng/mL) – dose normalized)” value in data set [1] (setting [6]) was 3.19 ± 0.23; in data set [1] (setting [8]), 3.00 ± 0.43. Further, the results for the “Log(AUC 0-∞ (ng/mL × hr) – dose normalized)” value in data set [1] (setting [6]) and in data set [1] (setting [8]) were 4.23 ± 0.17 and 4.24 ± 0.54, respectively. Also, the Cmax in data set [1] (day 1 of cycle 1, dose level 2 (selumetinib 50mg), N=4, geometric mean (CV)) was 1143 (CV 0.28) ng/mL; in data set [1] (human, plasma, oral, 50 mg, Cmax, day 1 of cycle 1, dose level 1 (selumetinib 50mg), N=6, geometric mean (CV)), 1320 ng/mL. For the same compound, the AUC in data set [1] (human, plasma, oral) lay in the range of 3210 to 5200 ng·h/mL. The AUC(0-inf) in data set [1] (human, plasma, oral, 50 mg, day 1 of cycle 1, dose level 1 (selumetinib 50mg), N=6, geometric mean (CV)) is 3210 ng·h/mL; in data set [1] (human, plasma, oral, 50 mg, day 1 of cycle 1, dose level 1 and 2 combined (50mg dose, N=10), geometric mean (CV)) it was 3450 ng·h/mL; in data set [1] (human, plasma, oral, 50 mg, day 1 of cycle 1, dose level 2 (selumetinib 50mg), N=4, geometric mean (CV)) it was 3610 ng·h/mL. Further, the half-life in data set [1] (setting [9]) was 2.28 ± 0.55 h; in data set [1] (setting [10]), 2.31 ± 0.55 h. In addition, the figures for the Tmax in data set [1] (setting [9]) and in data set [1] (setting [10]) were 1.13 ± 0.25 h and 1.92 ± 1.28 h, respectively. Further, in data set [2], the “ERK phosphorylation following selumetinib treatment” value is “Inhibition of ERK phosphorylation was observed”. Moreover, in data set [3], the “maximum tolerated dose of the combination, selumetinib part” value amounted to 75 mg. For the same compound, the “maximum tolerated dose (MTD) of selumetinib, single agent” value in data set [4] is recorded as 75 mg.
